Data set [1] in a line: AUC (0 to t) in CD-1 mouse at 10 mg/kg, po by LC-MS/MS analysis. It counts as ADME, organism-based. The arrangement: dose 10 mg/kg. The conditions noted are these: in vivo. Summed up:
(§1)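 Compound formulated in 5% DMSO + 5% Tween-80 in 90% saline and given to male ICR (CD-1) mice (n = 9) at 10 mg/kg po, 1 mg/kg ip or 1 mg/kg iv. Blood was drawn via the jugular vein at set time points and held on ice. Plasma was separated by centrifugation and stored at −80 °C before PK parameters were derived.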

Data set [2] deals with TMD8. The data set can be described thus: Induction of apoptosis in human TMD8 cells assessed as early apoptotic cells at 2 uM measured after 24 hrs by Annexin V-FITC/ Propidium iodide staining based flow cytometry (reference value: 6.97%). In kind it is functional.
The nature of data set [3]: Apparent volume of distribution in CD-1 mouse at 1 mg/kg, iv by LC-MS/MS analysis. The conditions noted are these: in vivo, read-out: Vz. In kind it is ADME, organism-based. Summed up: as §1
The target in data set [4] is T1, Mucosa-associated lymphoid tissue lymphoma translocation protein 1 (Homo sapiens) (UniProt Q9UDY8).
T1 sequence (whole entry): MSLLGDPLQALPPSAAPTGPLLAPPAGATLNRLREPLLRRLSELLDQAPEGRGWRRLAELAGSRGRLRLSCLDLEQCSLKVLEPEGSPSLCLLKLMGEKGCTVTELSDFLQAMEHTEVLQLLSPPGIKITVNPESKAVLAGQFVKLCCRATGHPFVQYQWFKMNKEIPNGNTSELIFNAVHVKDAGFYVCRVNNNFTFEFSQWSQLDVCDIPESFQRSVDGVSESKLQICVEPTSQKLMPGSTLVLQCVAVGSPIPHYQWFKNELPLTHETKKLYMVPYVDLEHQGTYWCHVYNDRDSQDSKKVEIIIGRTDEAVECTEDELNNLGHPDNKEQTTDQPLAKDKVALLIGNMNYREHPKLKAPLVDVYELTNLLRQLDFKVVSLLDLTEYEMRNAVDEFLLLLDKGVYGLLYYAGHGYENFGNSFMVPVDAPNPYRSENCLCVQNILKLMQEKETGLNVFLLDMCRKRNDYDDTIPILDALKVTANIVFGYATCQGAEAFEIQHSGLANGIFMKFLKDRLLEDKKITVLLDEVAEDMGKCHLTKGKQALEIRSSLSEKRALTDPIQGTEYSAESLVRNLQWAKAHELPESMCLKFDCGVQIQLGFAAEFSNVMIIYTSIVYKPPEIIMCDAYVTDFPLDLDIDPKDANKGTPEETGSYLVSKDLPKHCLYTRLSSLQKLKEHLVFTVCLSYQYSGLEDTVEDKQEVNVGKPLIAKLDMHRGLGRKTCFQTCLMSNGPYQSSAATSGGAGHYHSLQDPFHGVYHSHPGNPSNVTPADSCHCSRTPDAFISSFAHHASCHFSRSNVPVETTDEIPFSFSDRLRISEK
As to the kind of experiment: Inhibition of MALT1 in human TMD8 cells assessed as decrease in RelB substrate cleavage at 8 uM preincubated for 30 mins followed by proteosome inhibitor MG-132 addition and measured after 2 hrs by Western blot analysis. In kind it is cell-based. The conditions noted are these: time 2.5 hrs. Summed up:
(§2)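 Cells were grown in RPMI with 10% FBS, 2 mM glutamine and 10 mM HEPES at 37 °C, 5% CO₂. Pretreated 30 min with compound (4 and 8 μM), then 10 μM MG-132 for 2 h. 20−75 μg total protein run on SDS-PAGE, blotted to PVDF, probed for RelB, detected by HRP chemiluminescence. β-actin was the loading control.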
In general terms: Immunoblotting shows a protein as a band on a membrane.

For data set [5], the system named is OCI-Ly1. The data set can be described thus: Induction of apoptosis in human OCI-Ly1 cells assessed as early apoptotic cells at 2 uM measured after 24 hrs by Annexin V-FITC/ Propidium iodide staining based flow cytometry (reference value: 1.29%). It counts as functional.
The nature of data set [6]: Half life in CD-1 mouse at 1 mg/kg, ip by LC-MS/MS analysis. The settings on record: in vivo. In kind it is ADME, organism-based. Summed up: as §1
Data set [7] deals with TMD8. As to the kind of experiment: Antiproliferative activity against human TMD8 cells assessed as inhibition of cell growth incubated for 72 hrs by Celltiter-Glo luminescent assay. It counts as functional. Summed up: (§3)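 Exponentially growing cells were seeded at 1 × 10⁴ per 100 μL. HBL-1 and TMD8 were kept in RPMI with 10% FBS, 2 mM glutamine and 10 mM HEPES; OCI-LY1 in Iscove's medium with 20% FBS; all at 37 °C and 5% CO2. Cells were exposed to DMSO or 2-fold serial dilutions from 100 μM for 72 h, in triplicate on one plate. CellTiter-Glo luminescence was read after 1 h. Growth inhibition was calculated against control, accounting for initial cell number, and GI50 was fitted.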

Data set [8] is described as follows: Induction of apoptosis in human HBL1 cells assessed as dead cells at 2 uM measured after 24 hrs by Annexin V-FITC/ Propidium iodide staining based flow cytometry (reference value: 2.32%). It counts as functional.
In data set [9] the test system is OCI-Ly1. The data set can be described thus: Induction of apoptosis in human OCI-Ly1 cells assessed as dead cells at 5 uM measured after 24 hrs by Annexin V-FITC/ Propidium iodide staining based flow cytometry (reference value: 0.365%). It counts as functional. A general note: In flow cytometry, cells or beads pass a laser one at a time.
Data set [10] deals with T1, Mucosa-associated lymphoid tissue lymphoma translocation protein 1 (Homo sapiens). The data set can be described thus: Inhibition of MALT1 in human HBL1 cells assessed as decrease in RelB substrate cleavage at 8 uM preincubated for 30 mins followed by proteosome inhibitor MG-132 addition and measured after 2 hrs by Western blot analysis. It counts as cell-based. The conditions noted are these: time 2.5 hrs. Summed up:
as §2

For data set [11], the system named is OCI-Ly1. As to the kind of experiment: Induction of apoptosis in human OCI-Ly1 cells assessed as increase in cleaved caspase 3 level at 2 to 5 uM measured after 12 hrs by Western blot analysis. In kind it is functional, cell-based. The conditions noted are these: dose 2-5 µM. Summed up: (§4)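 HBL1, TMD8 or OCI-LY1 cells were exposed to DMSO or compound for 12 h. Cleaved PARP and caspase-3 were probed by western blot with HRP-conjugated secondary antibodies and chemiluminescent detection. Each lane held 20−75 μg total protein.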

In data set [12] the test system is OCI-Ly1. As to the kind of experiment: Antiproliferative activity against human OCI-Ly1 cells assessed as inhibition of cell growth incubated for 72 hrs by Celltiter-Glo luminescent assay. In kind it is functional. Summed up:
as §3
On the technique in general: Cellular ATP, detected with luciferase, serves as a proxy for viable cell number.

Data set [13] can be described thus: Induction of apoptosis in human HBL1 cells assessed as viable cells at 5 uM measured after 24 hrs by Annexin V-FITC/ Propidium iodide staining based flow cytometry (reference value: 88.1%). The conditions noted are these: read-out: Activity. In kind it is functional.
Data set [14] deals with HBL1. As to the kind of experiment: Induction of apoptosis in human HBL1 cells assessed as increase in cleaved caspase 3 level measured after 12 hrs by Western blot analysis. It counts as functional, cell-based. Summed up: as §4
The test system of data set [15] is TMD8. The data set can be described thus: Induction of apoptosis in human TMD8 cells assessed as dead cells at 5 uM measured after 24 hrs by Annexin V-FITC/ Propidium iodide staining based flow cytometry (reference value: 0 %). In kind it is functional.
Data set [16] is described as follows: Induction of apoptosis in human HBL1 cells assessed as early apoptotic cells at 5 uM measured after 24 hrs by Annexin V-FITC/ Propidium iodide staining based flow cytometry (reference value: 4.85%). It counts as functional.
Data set [17] deals with OCI-Ly1. As to the kind of experiment: Induction of apoptosis in human OCI-Ly1 cells assessed as late apoptotic cells at 10 uM measured after 24 hrs by Annexin V-FITC/ Propidium iodide staining based flow cytometry (reference value: 0.548%). It counts as functional.
Data set [18] in a line: Antiproliferative activity against human HBL1 cells assessed as inhibition of cell growth incubated for 72 hrs by Celltiter-Glo luminescent assay. In kind it is functional. Summed up:
as §3

Data set [19] deals with TMD8. As to the kind of experiment: Induction of apoptosis in human TMD8 cells assessed as dead cells at 10 uM measured after 24 hrs by Annexin V-FITC/ Propidium iodide staining based flow cytometry (reference value: 0%). In kind it is functional.
Data set [20] can be described thus: AUC (0 to t) in CD-1 mouse at 1 mg/kg, iv by LC-MS/MS analysis. In kind it is ADME, organism-based. Details: dose 1 mg/kg. The conditions noted are these: in vivo. Summed up:
as §1

Each structure is given as a SMILES string. Activity calls are given as the source filed them. The rule behind the calls is not given here.

As usually defined, the AUC(0-t) is exposure summed from dosing to a finite time, without extrapolation to infinity. As usually defined, the half-life is the time in which the quantity being followed falls by half. Lower therefore signals rapid decline. By GI50 is commonly meant the concentration giving 50% growth inhibition. As to `COc1ccc(OC)c(NC(=O)c2sc(=S)n(-c3ccc(C(F)(F)F)cc3)c2NC(=O)CCl)c1`, the results for the AUC(0-t) in data set [1] and in data set [20] were 11200 ng·h/mL and 1010 ng·h/mL, respectively. The Activity in data set [2] is 8%; in data set [5] it was 1.87%; in data set [8], 1.94%; in [9], 0.204%; in data set [14] it was “Dose-Dependent Effect”; in [15], 0.422%. For the same molecule, the values for the Activity in data set [16], in data set [17] and in [19] were 42.1%, 1.53% and 0.625%, respectively. Further, in data set [3], the Vd was determined as 4.82 L/kg. For the same molecule, the inhibition entry in data set [4] and in data set [10] was “Active” each time. The half-life in data set [6] is 4.5 h. Further, the GI50 in [7] was 400 nM; in data set [12], 10700 nM; in [18] it was 1000 nM. Moreover, the result in data set [11] was inactive. Also, the viability at 5 µM in data set [13] amounted to 38.8%.

(Values after ChEMBL document CHEMBL5032510, “Identification of Novel Fused Heteroaromatics-Based MALT1 Inhibitors by High-Throughput Screening to Treat B Cell Lymphoma” (J Med Chem, 2021).)
